The values below come from PubChem BioAssay.

Usually inhibition stands for the drop in the measured response relative to a control, in per cent.

A number with no mark means an inactive call.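 Rule for the calls, unless noted: active = growth inhibition above 25% in both replicates, a cutoff set 3 SD above the mean; inconclusive = above 25% in only one replicate; inactive = the rest.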

The first assay is described as follows: growth suppression of yeast trafficking mutant, preliminary HTS, modulators of trafficking downstream of Golgi apparatus project, 1536-format plate, OD 615 nm (AID 637; in the data active = inhibition above about 30%). As to conditions: yeast transport mutant growth, absorbance 615 nm, 18 h; active compounds read high.
For the molecule `COCCCNC(=O)c1ccc(CS(=O)(=O)c2ccc(OC)cc2)o1`, the inhibition is 2.62%.

As to `O=C(c1ccc(CSCc2ccccc2F)o1)N1CCN(c2ccc(N3CCOCC3)nn2)CC1`, the inhibition was -0.17%.

For `COCCOC(=O)c1[nH]c2c(c1C)C(=O)CC(c1ccco1)C2` (stereo not given), the inhibition is 5.67%.

For `CCOC(=O)CSc1nnc(Cn2c(=O)sc3ccccc32)n1C`, the inhibition is -2.5%.

Take `CCCC(=O)C1=C(N(C)c2ccccc2)CC(C)(C)C(C(=O)OC)C1=O` (stereo not given): the inhibition was -2.83%.

As to `CC1(C)CC(=O)N(CC(=O)NCc2ccccc2)c2ccccc2S1(=O)=O`, the inhibition was -1.33%.

On to `CCOc1cc(C2NC(=O)NC(O)(C(F)(F)F)C2C(=O)c2ccccc2)ccc1OC` (stereo not given), for which the inhibition is -8.2%.

In the case of `Cn1c(C(=O)NCCN2CCN(c3ccccc3F)CC2)cc2c(=O)n(C)c3ccccc3c21`, the inhibition is 2%.

Take `Cc1cc2ccccc2n1CCNC(=O)C1CC1`: the inhibition is 4.67%.

As to `Cc1cccc(NC(=O)CS(=O)(=O)c2cn(C)c3ccccc23)c1`, the inhibition was -0.98%.

Turning to `COc1nnc(-c2ccc(C)c(S(=O)(=O)NCCO)c2)c2ccccc12`, the inhibition was -6%.

As for `COc1ccc(-c2cnc(SCC(=O)Nc3ccc4c(c3)OCO4)n2Cc2ccco2)cc1`, the inhibition is -6.03%.

Regarding `Cn1cnc2cc(NC(=O)c3ccc(Cl)cc3)ccc21`, the inhibition was -3.33%.

Regarding `CC1CCc2nn(CC(=O)Nc3ccc(F)cc3F)cc2C1` (stereo not given), the inhibition was -6.72%.

Consider `Cc1ccc(-c2noc(CN3CCN(c4ccccc4F)CC3)n2)cc1`, for which the inhibition was -1.5%.

Regarding `Cc1ccc(NC(=O)c2cc(-c3ccc(C)o3)nc3ccccc23)nc1`, the inhibition was -0.82%.

For the molecule `Cc1nnc(N2C(=O)C(O)=C(C(=O)c3ccco3)C2c2ccc(F)cc2)s1` (stereo not given), the inhibition was 1.67%.

On to `COc1ccccc1N(CC(=O)Nc1cccnc1)S(C)(=O)=O`, for which the inhibition was -3.28%.

On to `CCCc1cc(C(=O)Nc2ccccc2SC)no1`, for which the inhibition was 5.67%.

For `O=C(CSc1nc2c(c(=O)n1-c1ccc(F)cc1)SCC2)NCC1CCCO1` (stereo not given), the inhibition was -1.61%.

`COc1ccc(-c2nc(C)c(C(C)=O)n2O)cc1OC`: the inhibition was -8.33%.

As for `C=CCOC(=O)COc1ccc2c(C)c(C)c(=O)oc2c1C`, the inhibition was -3.49%.

For the molecule `CN(C)CCCNC(=O)CCC1CCCCC1`, the inhibition is 1.17%.

With `CC(C)(O)C#Cc1ccc(C(=O)N2CCN(C(=O)c3ccco3)CC2)cc1`, the inhibition was 2.74%.

In the case of `Nc1cccc2c1C(=O)N(c1ccccc1)C2=O`, the inhibition is -1.48%.

As to `COc1ccc(N2CCN(CCNC(=O)CCS(=O)(=O)c3cccc4nsnc34)CC2)cc1`, the inhibition was -0.16%.

`CCOC(=O)CCc1c(C)nc2cc(-c3ccc(F)cc3)[nH]n2c1=O`: the inhibition is -7.33%.

As for `O=C1CC(c2cccnc2)c2cc3c(cc2N1)OCO3` (stereo not given), the inhibition was -9.18%.

For `COc1ccccc1CNC(=O)C1CCCN(S(=O)(=O)c2cccc3cccnc23)C1` (stereo not given), the inhibition was -2.17%.

As to `Oc1c(C(c2ccccc2)N2CCc3ccccc3C2)sc2ncnn12` (stereo not given), the inhibition was -2%.

For `O=C(NCCc1c[nH]c2ccccc12)c1cnc2n(c1=O)CCS2`, the inhibition was 1.8%.

Turning to `CC(NC(=O)c1cc2c(=O)n(C)c3ccccc3c2n1C)c1ccc2c(c1)OCCO2` (stereo not given), the inhibition is 1.33%.

Consider `CCOC(=O)c1ccc(-n2c(C)nc3c(cnn3-c3ccccc3C)c2=O)cc1`, for which the inhibition is -3.93%.

Regarding `COc1ccc(CCNC(=O)CSc2nnnn2-c2ccccc2OC)cc1OC`, the inhibition was -0.5%.

For `CCCSc1nnc(N2C(=O)CC(c3ccsc3)C3=C2CCCC3=O)s1` (stereo not given), the inhibition was -4.5%.

For `COC(=O)Cn1c(=O)c2c(nc3n2CC(C)CN3c2ccc(C)c(C)c2)n(C)c1=O` (stereo not given), the inhibition is -3.5%.

Regarding `O=C(Nc1cccnc1)Nc1ccccn1`, the inhibition is -2.33%.

As to `CCn1cc(C(=O)NCc2ccccc2OC)c(=O)c2cc(S(=O)(=O)N(C)C)ccc21`, the inhibition was 0.17%.

As to `CC1CCN(c2oc(-c3ccccc3F)nc2C#N)CC1`, the inhibition is 2.79%.

As to `Clc1ccc(Nc2ncnc3c2cnn3-c2ccccc2)cc1`, the inhibition was 0%.

A short description of another assay: OD615 S. cerevisiae growth inhibition, permissive medium, pilot counter-assay, permissive growth control for S. cerevisiae lifespan shortening project (AID 705). The settings on record: OD615, 24 h, at 10 µM, active compounds read high. A digest of the protocol: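 assay system = Saccharomyces cerevisiae strain carrying genetically modified DeaD replicative-lifespan system | medium = SC raffinose/galactose permissive medium | dosing = 10 µM single dose, 0.25% DMSO | schedule = 24 h compound exposure at 30 °C after 4 h pre-growth | measured by = OD at 615 nm | read-out basis = growth inhibition from lowered OD615 after 24 h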
For the molecule `COCCCNC(=O)c1ccc(CS(=O)(=O)c2ccc(OC)cc2)o1`, the growth inhibition was -12%.

On to `O=C(c1ccc(CSCc2ccccc2F)o1)N1CCN(c2ccc(N3CCOCC3)nn2)CC1`, for which the growth inhibition was 1.75%.

As for `COCCOC(=O)c1[nH]c2c(c1C)C(=O)CC(c1ccco1)C2` (stereo not given), the growth inhibition was -16%.

Take `CCOC(=O)CSc1nnc(Cn2c(=O)sc3ccccc32)n1C`: the growth inhibition is 1.56%.

For `CCCC(=O)C1=C(N(C)c2ccccc2)CC(C)(C)C(C(=O)OC)C1=O` (stereo not given), the growth inhibition is -1.78%.

In the case of `CC1(C)CC(=O)N(CC(=O)NCc2ccccc2)c2ccccc2S1(=O)=O`, the growth inhibition was -3.67%.

`CCOc1cc(C2NC(=O)NC(O)(C(F)(F)F)C2C(=O)c2ccccc2)ccc1OC` (stereo not given): the growth inhibition was -0.49%.

`Cn1c(C(=O)NCCN2CCN(c3ccccc3F)CC2)cc2c(=O)n(C)c3ccccc3c21`: the growth inhibition is -0.67%.

Consider `Cc1cc2ccccc2n1CCNC(=O)C1CC1`, for which the growth inhibition was -2.51%.

In the case of `Cc1cccc(NC(=O)CS(=O)(=O)c2cn(C)c3ccccc23)c1`, the growth inhibition is 1.62%.

Regarding `COc1nnc(-c2ccc(C)c(S(=O)(=O)NCCO)c2)c2ccccc12`, the growth inhibition was -0.385%.

In the case of `COc1ccc(-c2cnc(SCC(=O)Nc3ccc4c(c3)OCO4)n2Cc2ccco2)cc1`, the growth inhibition is 1.77%.

As for `Cn1cnc2cc(NC(=O)c3ccc(Cl)cc3)ccc21`, the growth inhibition was 0.595%.

Regarding `CC1CCc2nn(CC(=O)Nc3ccc(F)cc3F)cc2C1` (stereo not given), the growth inhibition is -2.97%.

Turning to `Cc1ccc(-c2noc(CN3CCN(c4ccccc4F)CC3)n2)cc1`, the growth inhibition is 1.99%.

For the molecule `Cc1ccc(NC(=O)c2cc(-c3ccc(C)o3)nc3ccccc23)nc1`, the growth inhibition was 3.23%.

As for `Cc1nnc(N2C(=O)C(O)=C(C(=O)c3ccco3)C2c2ccc(F)cc2)s1` (stereo not given), the growth inhibition was -13.9%.

In the case of `COc1ccccc1N(CC(=O)Nc1cccnc1)S(C)(=O)=O`, the growth inhibition was -5.2%.

Consider `CCCc1cc(C(=O)Nc2ccccc2SC)no1`, for which the growth inhibition was -11.4%.

As for `O=C(CSc1nc2c(c(=O)n1-c1ccc(F)cc1)SCC2)NCC1CCCO1` (stereo not given), the growth inhibition is -8.12%.

With `COc1ccc(-c2nc(C)c(C(C)=O)n2O)cc1OC`, the growth inhibition is -5.41%.

Consider `C=CCOC(=O)COc1ccc2c(C)c(C)c(=O)oc2c1C`, for which the growth inhibition was -18.3%.

As for `CN(C)CCCNC(=O)CCC1CCCCC1`, the growth inhibition was -1.1%.

Consider `CC(C)(O)C#Cc1ccc(C(=O)N2CCN(C(=O)c3ccco3)CC2)cc1`, for which the growth inhibition is -17.3%.

`Nc1cccc2c1C(=O)N(c1ccccc1)C2=O`: the growth inhibition was -10.6%.

On to `COc1ccc(N2CCN(CCNC(=O)CCS(=O)(=O)c3cccc4nsnc34)CC2)cc1`, for which the growth inhibition was 0.45%.

Consider `CCOC(=O)CCc1c(C)nc2cc(-c3ccc(F)cc3)[nH]n2c1=O`, for which the growth inhibition was -13.1%.

On to `O=C1CC(c2cccnc2)c2cc3c(cc2N1)OCO3` (stereo not given), for which the growth inhibition is -2.55%.

For the molecule `COc1ccccc1CNC(=O)C1CCCN(S(=O)(=O)c2cccc3cccnc23)C1` (stereo not given), the growth inhibition was -5.17%.

Regarding `Oc1c(C(c2ccccc2)N2CCc3ccccc3C2)sc2ncnn12` (stereo not given), the growth inhibition is 7.92%.

In the case of `O=C(NCCc1c[nH]c2ccccc12)c1cnc2n(c1=O)CCS2`, the growth inhibition was -5.46%.

On to `CC(NC(=O)c1cc2c(=O)n(C)c3ccccc3c2n1C)c1ccc2c(c1)OCCO2` (stereo not given), for which the growth inhibition was -5.51%.

On to `CCOC(=O)c1ccc(-n2c(C)nc3c(cnn3-c3ccccc3C)c2=O)cc1`, for which the growth inhibition is 2.42%.

For the molecule `COc1ccc(CCNC(=O)CSc2nnnn2-c2ccccc2OC)cc1OC`, the growth inhibition is -2.03%.

`CCCSc1nnc(N2C(=O)CC(c3ccsc3)C3=C2CCCC3=O)s1` (stereo not given): the growth inhibition is -3.18%.

Consider `COC(=O)Cn1c(=O)c2c(nc3n2CC(C)CN3c2ccc(C)c(C)c2)n(C)c1=O` (stereo not given), for which the growth inhibition is -5.87%.

`O=C(Nc1cccnc1)Nc1ccccn1`: the growth inhibition was -2.38%.

As to `CCn1cc(C(=O)NCc2ccccc2OC)c(=O)c2cc(S(=O)(=O)N(C)C)ccc21`, the growth inhibition is -8.34%.

For the molecule `CC1CCN(c2oc(-c3ccccc3F)nc2C#N)CC1`, the growth inhibition was -14.9%.

`Clc1ccc(Nc2ncnc3c2cnn3-c2ccccc2)cc1`: the growth inhibition was -10.8%.
